Consider four molecules from ChEMBL document CHEMBL3797037, “Kinetically Selective Inhibitors of Human Carbonic Anhydrase Isozymes I, II, VII, IX, XII, and XIII” (J Med Chem, 2016).

Assay [1] deals with T1, Carbonic anhydrase 7 (Homo sapiens, UniProt P43166). Briefly: Binding affinity to human recombinant CA7 after 30 secs by surface plasmon resonance assay.
Assay [2] has as its target T2, Carbonic anhydrase 13 (Homo sapiens, UniProt Q8N1Q1). The assay can be described thus: Binding affinity to human recombinant CA13 after 30 secs by surface plasmon resonance assay. Background: SPR reads the build-up and loss of mass on a sensor chip optically.
Target sequence in this assay (Q8N1Q1 whole entry, the tested form may be a part): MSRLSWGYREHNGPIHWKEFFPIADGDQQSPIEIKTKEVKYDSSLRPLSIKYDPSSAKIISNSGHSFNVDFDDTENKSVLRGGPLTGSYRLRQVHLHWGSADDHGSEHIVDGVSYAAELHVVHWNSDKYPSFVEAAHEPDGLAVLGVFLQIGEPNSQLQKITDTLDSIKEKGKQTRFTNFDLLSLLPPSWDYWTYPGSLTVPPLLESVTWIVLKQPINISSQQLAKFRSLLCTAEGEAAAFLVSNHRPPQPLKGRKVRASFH
The target of assay [3] is T3, Carbonic anhydrase 9 (Homo sapiens, UniProt Q16790). The assay can be described thus: Binding affinity to human recombinant CA9 catalytic domain by fluorescence-based thermal shift assay.
In assay [4] the target is T1, Carbonic anhydrase 7. The assay can be described thus: Binding affinity to human recombinant CA7 by fluorescence-based thermal shift assay.
Assay [5] deals with T4, Carbonic anhydrase 12 (Homo sapiens, UniProt O43570). Briefly: Slow rate dissociation at human recombinant CA12 catalytic domain after 30 sec by surface plasmon resonance assay. In a few lines: (§1)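 SPR kinetics at 25 °C on amine-coupled isozyme surfaces, with immobilization protein level and acetate coupling pH set per isozyme. Running buffer PBST, pH 7.4, with 2 % DMSO. Ligands run as 2-fold series from 15.6 to 2000 nM at 30 or 90 µL/min, with 30 s association and 180 s dissociation.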

For assay [6], the target named is T2, Carbonic anhydrase 13. Briefly: Binding affinity to human recombinant CA13 by fluorescence-based thermal shift assay.
Target sequence in this assay (Q8N1Q1 whole entry, the tested form may be a part): as above
Assay [7] concerns the target T4, Carbonic anhydrase 12. The assay can be described thus: Binding affinity to human recombinant CA12 catalytic domain by fluorescence-based thermal shift assay.
Assay [8] deals with T5, Carbonic anhydrase 1 (Homo sapiens, UniProt P00915). Briefly: Binding affinity to human recombinant CA1 expressed in Escherichia coli by fluorescence-based thermal shift assay.
Target sequence in this assay (P00915 whole entry, the tested form may be a part): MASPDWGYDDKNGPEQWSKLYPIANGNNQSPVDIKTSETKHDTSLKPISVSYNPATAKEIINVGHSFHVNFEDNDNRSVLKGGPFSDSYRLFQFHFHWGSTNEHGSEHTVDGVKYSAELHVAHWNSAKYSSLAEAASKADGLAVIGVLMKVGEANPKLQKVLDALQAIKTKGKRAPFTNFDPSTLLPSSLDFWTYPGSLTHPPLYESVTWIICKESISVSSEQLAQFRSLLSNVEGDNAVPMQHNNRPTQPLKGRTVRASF
Assay [9] addresses T3, Carbonic anhydrase 9. The assay can be described thus: Slow rate dissociation at human recombinant CA9 catalytic domain after 30 sec by surface plasmon resonance assay. The method, boiled down:
as §1

Assay [10] concerns the target T6, Carbonic anhydrase 2 (Homo sapiens, UniProt P00918). Briefly: Binding affinity to human recombinant CA2 expressed in Escherichia coli by fluorescence-based thermal shift assay.
For assay [11], the target named is T6, Carbonic anhydrase 2. Briefly: Binding affinity to human recombinant CA2 expressed in Escherichia coli after 30 secs by surface plasmon resonance assay.
Assay [12] addresses T1, Carbonic anhydrase 7. Briefly: Binding affinity to human recombinant CA7 assessed as dissociation rate constant after 30 secs by surface plasmon resonance assay.
Assay [13] deals with T4, Carbonic anhydrase 12. The assay can be described thus: Binding affinity to human recombinant CA12 catalytic domain assessed as dissociation rate constant after 30 secs by surface plasmon resonance assay.
The target in assay [14] is T2, Carbonic anhydrase 13. The assay can be described thus: Slow rate dissociation at human recombinant CA13 after 30 sec by surface plasmon resonance assay. In a few lines: as §1
Target sequence in this assay (Q8N1Q1 whole entry, looked up, the tested form may be a part): as the sequence (Q8N1Q1 whole entry, the tested form may be a part) above
Assay [15] deals with T3, Carbonic anhydrase 9. Briefly: Binding affinity to human recombinant CA9 catalytic domain after 30 secs by surface plasmon resonance assay. The method, boiled down:
(§2)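 SPR kinetics at 25 °C on amine-coupled isozyme surfaces, with immobilization protein level and acetate coupling pH set per isozyme. Running buffer PBST, pH 7.4, with 2 % DMSO.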

In assay [16] the target is T4, Carbonic anhydrase 12. The assay can be described thus: Binding affinity to human recombinant CA12 catalytic domain after 30 secs by surface plasmon resonance assay.
Assay [17] has as its target T1, Carbonic anhydrase 7. Briefly: Slow rate dissociation at human recombinant CA7 after 30 sec by surface plasmon resonance assay. The method, boiled down: as §1
For assay [18], the target named is T1, Carbonic anhydrase 7. Briefly: Reversible binding affinity to human recombinant CA7.
The target in assay [19] is T3, Carbonic anhydrase 9. Briefly: Binding affinity to human recombinant CA9 catalytic domain assessed as association rate constant after 30 secs by surface plasmon resonance assay. The method, boiled down: as §1
For assay [20], the target named is T6, Carbonic anhydrase 2. The assay can be described thus: Binding affinity to human recombinant CA2 expressed in Escherichia coli assessed as dissociation rate constant after 30 secs by surface plasmon resonance assay.
The target in assay [21] is T5, Carbonic anhydrase 1. The assay can be described thus: Binding affinity to human recombinant CA1 expressed in Escherichia coli assessed as association rate constant after 30 secs by surface plasmon resonance assay. In a few lines:
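Full-length enzyme amine-coupled to a carboxymethyl-dextran chip (75 µg/mL in 10 mM sodium acetate pH 5, about 6000 RU). SPR at 25 °C in PBST pH 7.4 with 2% DMSO. Ligands injected as 2-fold series, 15.6–2000 nM, at 30 or 90 µL/min. Association 30 s, dissociation 180 s. Regeneration with 200 µM sulphanilamide. ka from non-linear fit to a one-step binding model with mass transport.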
Target sequence in this assay (P00915 2-261 limits assumed): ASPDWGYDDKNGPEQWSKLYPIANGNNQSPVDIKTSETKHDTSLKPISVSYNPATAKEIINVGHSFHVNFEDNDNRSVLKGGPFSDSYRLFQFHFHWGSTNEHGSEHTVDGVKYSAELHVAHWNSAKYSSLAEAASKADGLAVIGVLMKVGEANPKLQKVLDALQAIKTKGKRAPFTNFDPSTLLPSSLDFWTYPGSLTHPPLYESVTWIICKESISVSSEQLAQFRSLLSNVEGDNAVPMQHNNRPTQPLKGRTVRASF

In assay [22] the target is T5, Carbonic anhydrase 1. Briefly: Binding affinity to human recombinant CA1 expressed in Escherichia coli after 30 secs by surface plasmon resonance assay. In a few lines:
as §2
Target sequence in this assay (P00915 whole entry, the tested form may be a part): as the sequence (P00915 whole entry, the tested form may be a part) above

Assay [23] has as its target T5, Carbonic anhydrase 1. The assay can be described thus: Binding affinity to human recombinant CA1 expressed in Escherichia coli assessed as dissociation rate constant after 30 secs by surface plasmon resonance assay. In a few lines: as §2
Target sequence in this assay (P00915 whole entry, the tested form may be a part): as above
Assay [24] addresses T3, Carbonic anhydrase 9. The assay can be described thus: Binding affinity to human recombinant CA9 catalytic domain assessed as dissociation rate constant after 30 secs by surface plasmon resonance assay. The method, boiled down:
as §2

Assay [25] has as its target T3, Carbonic anhydrase 9. The assay can be described thus: Binding affinity to human recombinant CA9 catalytic domain assessed as association rate constant at pH 8 by surface plasmon resonance assay. In a few lines: (§3)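 pH-dependence SPR on CA IX or CA XII catalytic domain surfaces, using a denatured-protein reference. Buffers were 50 mM sodium phosphate, 150 mM NaCl, 0.05 % Tween-20 and 2 % DMSO at pH 6.0, 7.0 or 8.0. Ligands ran as 2-fold series (62.5–2000 or 31.3–1000 nM) with 60 s injection and 90–360 s dissociation. Triplicates used a new surface each time. KD = kd/ka from the kinetic fit.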

Assay [26] deals with T3, Carbonic anhydrase 9. Briefly: Binding affinity to human recombinant CA9 catalytic domain assessed as dissociation rate constant at pH 7 by surface plasmon resonance assay. The method, boiled down:
as §3

The target of assay [27] is T3, Carbonic anhydrase 9. Briefly: Binding affinity to human recombinant CA9 catalytic domain assessed as association rate constant at pH 6 by surface plasmon resonance assay. The method, boiled down:
as §3

For assay [28], the target named is T3, Carbonic anhydrase 9. Briefly: Binding affinity to human recombinant CA9 catalytic domain assessed as dissociation rate constant at pH 6 by surface plasmon resonance assay. In a few lines: as §3
Assay [29] concerns the target T3, Carbonic anhydrase 9. Briefly: Binding affinity to human recombinant CA9 catalytic domain assessed as dissociation rate constant at pH 8 by surface plasmon resonance assay. The method, boiled down: as §3
In assay [30] the target is T3, Carbonic anhydrase 9. The assay can be described thus: Binding affinity to human recombinant CA9 catalytic domain assessed as dissociation constant calculated from kinetic parameters at pH 8 by surface plasmon resonance assay. The method, boiled down: as §3
In assay [31] the target is T3, Carbonic anhydrase 9. The assay can be described thus: Binding affinity to human recombinant CA9 catalytic domain assessed as dissociation constant calculated from kinetic parameters at pH 6 by surface plasmon resonance assay. In a few lines: as §3
Assay [32] concerns the target T3, Carbonic anhydrase 9. The assay can be described thus: Binding affinity to human recombinant CA9 catalytic domain assessed as dissociation constant calculated from kinetic parameters at pH 7 by surface plasmon resonance assay. In a few lines: as §3
Assay [33] has as its target T4, Carbonic anhydrase 12. Briefly: Binding affinity to human recombinant CA12 catalytic domain assessed as dissociation constant calculated from saturation signal at pH 6 by surface plasmon resonance assay.
Assay [34] deals with T4, Carbonic anhydrase 12. The assay can be described thus: Binding affinity to human recombinant CA12 catalytic domain assessed as dissociation constant calculated from saturation signal at pH 8 by surface plasmon resonance assay.
For assay [35], the target named is T3, Carbonic anhydrase 9. The assay can be described thus: Binding affinity to human recombinant CA9 catalytic domain assessed as association rate constant at pH 7 by surface plasmon resonance assay. In a few lines: as §3
Assay [36] concerns the target T4, Carbonic anhydrase 12. The assay can be described thus: Binding affinity to human recombinant CA12 catalytic domain assessed as dissociation constant calculated from saturation signal at pH 7 by surface plasmon resonance assay.

The source made the active and inactive calls. The rule behind the calls is not given here.

T1 sequence (P43166 whole entry): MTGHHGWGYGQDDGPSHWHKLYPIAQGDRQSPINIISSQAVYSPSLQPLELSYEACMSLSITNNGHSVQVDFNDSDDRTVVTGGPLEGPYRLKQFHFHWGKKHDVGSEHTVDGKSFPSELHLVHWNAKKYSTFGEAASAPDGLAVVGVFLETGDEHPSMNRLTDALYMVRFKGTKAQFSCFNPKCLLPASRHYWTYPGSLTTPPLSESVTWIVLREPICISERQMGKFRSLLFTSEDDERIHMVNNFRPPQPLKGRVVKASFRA
T4 sequence (O43570 whole entry, the tested form may be a part): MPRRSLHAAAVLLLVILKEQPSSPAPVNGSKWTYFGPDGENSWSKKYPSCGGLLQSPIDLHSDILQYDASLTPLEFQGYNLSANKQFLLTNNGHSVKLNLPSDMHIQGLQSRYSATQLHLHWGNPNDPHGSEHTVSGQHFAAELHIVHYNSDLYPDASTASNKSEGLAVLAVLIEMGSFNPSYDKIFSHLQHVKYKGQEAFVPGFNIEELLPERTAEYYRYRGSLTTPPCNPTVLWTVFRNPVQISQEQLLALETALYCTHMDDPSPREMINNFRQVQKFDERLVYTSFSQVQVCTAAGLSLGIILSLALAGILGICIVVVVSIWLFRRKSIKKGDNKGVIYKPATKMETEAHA

`CCCS(=O)(=O)c1c(F)c(F)c(S(N)(=O)=O)c(F)c1NC1CCCCCCC1`: the Kd is 40 nM in [1]; 15 nM in assay [2]; 0.0067 nM in assay [3]; 3.2 nM in [4]; 2.2 nM in assay [6]; 1.1 nM in assay [7]. Further, the Kd turned out to be 330 nM in [8], 20 nM in assay [10] and 100 nM in [11]. The result in assay [5] and in assay [9] was Active. In addition, the “koff (dissociation rate constant)” value in assay [12] was found to be 2 ×10⁻³ /s.
For the molecule `CC(C)(C)Nc1c(F)c(S(N)(=O)=O)c(F)c(F)c1S(=O)(=O)CCc1ccccc1`, the “Dissociation rate constant (koff)” value in assay [13] stood at 1.1 ×10⁻² /s. Further, the outcome in [14] and in [17] was Active. For the same molecule, the Kd in assay [15] stood at 9.2 nM; in assay [3] it was 0.2 nM; in assay [4], 0.077 nM; in [6], 1.5 nM; in assay [7], 17 nM; in assay [8], 220 nM. Besides, the Kd in assay [10] was 0.59 nM; in [16], 59 nM. Also, in assay [18], the result was inactive. The K in assay [19] came out at 7 ×10⁵ /M/s.
On to `CNc1c(F)c(S(N)(=O)=O)c(F)c(F)c1S(=O)(=O)CCc1ccccc1`, for which the Kd in assay [1] is 45 nM; in [15] it was 16 nM; in assay [3] it was 2 nM; in [4], 3.1 nM; in assay [22], 25 nM; in assay [6], 0.42 nM. The Kd in [7] amounted to 100 nM; in [8], 25 nM; in assay [10] it was 2.4 nM; in [16] it was 95 nM; in [23] it was 1 ×10⁻² /s; in assay [11], 6.4 nM. For the same molecule, the “Dissociation rate constant (koff)” value in [13] is 1.4 ×10⁻¹ /s; in assay [20], 8.2 ×10⁻³ /s. Also, the outcome in assay [14] was Active. The figures for the K in assay [21] and in [19] were 3.9 ×10⁵ /M/s and 6.5 ×10⁶ /M/s, respectively. Moreover, in assay [18], the outcome was inactive. In addition, the “koff (dissociation rate constant)” value in assay [12] is reported as 1.3 ×10⁻² /s; in [24], 1 ×10⁻¹ /s.
As for `CCCSc1c(F)c(F)c(S(N)(=O)=O)c(NC2CCCCCCC2)c1F`, the Kd is 510 nM in [1]; 19 nM in assay [30]; 27 nM in [15]; 0.17 nM in [3]; 74 nM in assay [4]; 140 nM in assay [31]. Further, the Kd in assay [32] is 46 nM; in [6] it was 33 nM; in assay [7], 100 nM; in assay [8] it was 9100 nM; in assay [10], 450 nM; in [16], 400 nM. In addition, the Kd in assay [33] was 2600 nM; in assay [34], 390 nM; in assay [36], 840 nM. In addition, the K in [25] came out at 3.3 ×10⁵ /M/s; in assay [27], 5.8 ×10⁴ /M/s; in [19] it was 2.9 ×10⁵ /M/s; in [35] it was 1.6 ×10⁵ /M/s. The “Dissociation rate constant (koff)” value in [26] came out at 7.2 ×10⁻³ /s; in [28], 7.9 ×10⁻³ /s; in assay [29], 6.2 ×10⁻³ /s. Also, the result in [14] was Active. In [12], the “koff (dissociation rate constant)” value was 1 ×10⁻² /s.
